Reference: ChEMBL document CHEMBL1138107, “Novel non-nucleobase inhibitors of Staphylococcus aureus DNA polymerase IIIC” (Bioorg Med Chem Lett, 2006)
Converted amounts (≈) assume the structure as drawn.

Columns and labels:
[1] = biological target: T1, DNA polymerase III PolC-type (Staphylococcus aureus) (UniProt P0C1P9); assay: Inhibition of DNA polymerase3C from Staphylococcus aureus at 100 uM
T1 sequence (whole entry): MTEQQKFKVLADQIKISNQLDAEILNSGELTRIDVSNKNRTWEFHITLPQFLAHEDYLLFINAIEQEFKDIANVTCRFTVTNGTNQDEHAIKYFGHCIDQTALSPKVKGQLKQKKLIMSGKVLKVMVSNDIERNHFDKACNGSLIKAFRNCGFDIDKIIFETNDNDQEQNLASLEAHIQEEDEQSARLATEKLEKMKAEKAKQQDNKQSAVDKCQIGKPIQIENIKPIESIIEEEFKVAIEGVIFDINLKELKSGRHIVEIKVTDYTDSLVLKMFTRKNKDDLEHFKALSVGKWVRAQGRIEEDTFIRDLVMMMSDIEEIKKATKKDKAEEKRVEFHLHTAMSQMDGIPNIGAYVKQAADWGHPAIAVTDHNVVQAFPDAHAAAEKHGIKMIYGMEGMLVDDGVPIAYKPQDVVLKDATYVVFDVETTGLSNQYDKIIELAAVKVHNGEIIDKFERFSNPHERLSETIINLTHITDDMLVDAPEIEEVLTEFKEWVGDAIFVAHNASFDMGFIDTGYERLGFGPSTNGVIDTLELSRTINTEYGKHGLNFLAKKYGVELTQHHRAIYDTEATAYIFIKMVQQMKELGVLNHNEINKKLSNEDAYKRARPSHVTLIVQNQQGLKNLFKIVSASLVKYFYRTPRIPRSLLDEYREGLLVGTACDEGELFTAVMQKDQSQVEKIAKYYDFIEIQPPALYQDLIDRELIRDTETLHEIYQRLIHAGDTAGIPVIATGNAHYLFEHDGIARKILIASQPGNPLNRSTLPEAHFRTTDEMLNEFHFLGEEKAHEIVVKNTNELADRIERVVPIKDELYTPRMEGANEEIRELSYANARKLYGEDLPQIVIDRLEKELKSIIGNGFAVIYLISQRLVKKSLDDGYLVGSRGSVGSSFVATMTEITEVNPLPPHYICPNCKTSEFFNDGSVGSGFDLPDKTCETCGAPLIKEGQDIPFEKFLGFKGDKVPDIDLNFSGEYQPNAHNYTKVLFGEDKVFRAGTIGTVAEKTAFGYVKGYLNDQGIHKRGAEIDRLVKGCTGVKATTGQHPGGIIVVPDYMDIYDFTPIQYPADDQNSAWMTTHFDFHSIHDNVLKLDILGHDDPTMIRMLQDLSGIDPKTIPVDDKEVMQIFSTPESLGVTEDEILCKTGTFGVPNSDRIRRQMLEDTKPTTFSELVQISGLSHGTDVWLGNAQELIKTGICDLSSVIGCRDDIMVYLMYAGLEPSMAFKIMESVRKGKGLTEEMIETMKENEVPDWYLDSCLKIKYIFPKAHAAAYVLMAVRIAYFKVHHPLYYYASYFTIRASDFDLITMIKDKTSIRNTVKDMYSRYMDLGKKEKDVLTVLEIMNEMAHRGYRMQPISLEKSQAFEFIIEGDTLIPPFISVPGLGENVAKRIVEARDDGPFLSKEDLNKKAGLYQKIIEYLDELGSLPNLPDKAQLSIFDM
How it was run: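 PolC oligonucleotide-primed incorporation of [³H]dTTP was run with 125 ng purified enzyme for 30 min at 37 °C. It was quenched with EDTA, filter-bound on DE81 and counted by liquid scintillation. Compounds were screened in triplicate at 10, 50 and 100.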

HeLa = assay: Cytotoxicity against HeLa cell line by MTS assay; format: functional, cell-based; details: Homo sapiens
How it was run: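 HeLa cells (2 × 10⁴/well) in DMEM with 1% bovine growth serum were exposed to compound at 100, 50, 25 and 12.5 for 18 h at 37 °C under 5% CO₂. Viability was read as MTS reduction to formazan, by absorbance at 490 nm.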

Staphylococcus aureus [2] = assay: Antimicrobial activity against Staphylococcus aureus (RN4220); format: functional; details: read-out: MIC
[3] = biological target: T2, DNA polymerase III PolC-type (Staphylococcus aureus, UniProt P0C1P9); assay: Inhibition of DNA polymerase3C from Staphylococcus aureus
T2 sequence (P0C1P9 whole entry): T1 sequence (whole entry)
How it was run: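 Purified PolC (125 ng) started the reaction with a double-stranded oligonucleotide substrate, dATP, dCTP, low dGTP and [³H]dTTP (1 Ci/mmol) in Tris-HCl pH 7.5 buffer with glycerol, EDTA, DTT, IgG and 8 mM MgCl₂. Incubation was 30 min at 37 °C, stopped with 20 mM EDTA, then spotted on DE81 filters, washed and counted by scintillation. IC50 came from a 12-point, roughly 2-fold serial dilution, run in triplicate.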

Staphylococcus aureus [4] = assay: Inhibition of DNA replication utilizing Staphylococcus aureus replication proteins in presence of reduced dATP concentrations; format: functional, organism-based
How it was run: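 The replication assay used a singly primed circular ssM13 template copied by S. aureus PolC, with β clamp, δδ′/τ clamp loader and SSB. [³H]dTTP incorporation was measured in streptavidin-coated scintillation plates, with the dATP concentration reduced to sensitize the assay to dATP analogs.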

Staphylococcus aureus [5] = assay: Antimicrobial activity against Staphylococcus aureus (RN4220) in presence of 50% of human serum; format: functional

Row | Compound | inhibition [1] [%] | Activity (HeLa) | MIC (Staphylococcus aureus [2]) [µg/mL] | IC50 [3] [µM] | IC50 (Staphylococcus aureus [4]) [µM] | MIC (Staphylococcus aureus [5]) [µg/mL]
1 | COc1ccc(OCCCc2c(O)nc(Nc3ccc4c(c3)CCC4)nc2O)cc1 | 81 | Not toxic | 16 (≈ 39.3 µM) |  |  | 
2 | OCCCc1c(O)nc(Nc2ccc3c(c2)CCC3)nc1O | 74 | Not toxic | 128 (≈ 425 µM) |  |  | 
3 | C=CCc1c(N)nc(Nc2ccc(C)c(CC)c2)[nH]c1=O |  |  |  | 164 |  | 
4 | Nc1nc(Nc2ccc3c(c2)CCC3)nc(O)c1Cc1ccccc1 | 17 | Not toxic | > 128 |  | > 100 | > 128
5 | NCCCc1c(O)nc(Nc2ccc3c(c2)CCC3)nc1O | 40 | Not toxic | > 128 |  |  | 
6 | COC(=O)c1ccc(OCCCc2c(O)nc(Nc3ccc4c(c3)CCC4)nc2O)cc1 | 74 | Not toxic | 64 (≈ 147 µM) |  |  | 
7 | Oc1nc(Nc2ccc3c(c2)CCC3)nc(O)c1CCCCOc1ccccc1 | 67 | Not toxic | 8 (≈ 20.4 µM) | 14 |  | 
8 | COc1cc(OCCCc2c(O)nc(Nc3ccc4c(c3)CCC4)nc2O)ccc1[N+](=O)[O-] | 72 | Not toxic | 8 (≈ 17.7 µM) |  |  | 
9 | C=CCCCCc1c(O)nc(Nc2ccc3c(c2)CCC3)nc1O | 81 | Not toxic | 16 (≈ 49.2 µM) |  |  | 
10 | O=[N+]([O-])c1ccc(OCCCc2c(O)nc(Nc3ccc4c(c3)CCC4)nc2O)nc1 | 85 | Not toxic | 64 (≈ 151 µM) | 5.1 |  | 
11 | C=CCc1c(O)nc(Nc2ccc3c(c2)CCC3)nc1OC | 33 | Not toxic | 128 (≈ 430 µM) |  |  | > 128
12 | O=c1[nH]c(Nc2ccc3c(c2)CCC3)nc(O)c1CCCc1ccccc1 |  |  |  | 3 |  | 
13 | Nc1ccc(OCCCc2c(O)nc(Nc3ccc4c(c3)CCC4)[nH]c2=O)cc1 |  |  |  | 9 |  | 
14 | C=CCCc1c(O)nc(Nc2ccc3c(c2)CCC3)nc1O | 87 | Not toxic | 8 (≈ 26.9 µM) | 17.9 |  | 
15 | O=[N+]([O-])c1ccc(OCCCc2c(O)nc(Nc3ccc4c(c3)CCC4)nc2O)cc1 | 70 | Not toxic | 4 (≈ 9.47 µM) |  |  | 
16 | Oc1nc(Nc2ccc3c(c2)CCC3)nc(O)c1CCc1ccccc1 | 68 | Not toxic | 8 (≈ 23 µM) | 18 |  | 
17 | C=CCc1c(O)nc(Nc2ccc3c(c2)CCC3)nc1Cl | 53 | Not toxic | 1 (≈ 3.31 µM) |  |  | > 128
18 | C=CCc1c(O)nc(Nc2ccc3c(c2)CCC3)[nH]c1=O |  |  |  | 31 |  | 
19 | Oc1nc(Nc2ccc3c(c2)CCC3)nc(O)c1Cc1ccccc1 | 90 | Not toxic | 8 (≈ 24 µM) | 37 |  | 

Row | Compound | inhibition [1] [%] | Activity (HeLa) | MIC (Staphylococcus aureus [2]) [µg/mL] | IC50 [3] [µM] | IC50 (Staphylococcus aureus [4]) [µM] | MIC (Staphylococcus aureus [5]) [µg/mL]
20 | CCc1cc(Nc2nc(N)c(CCCc3ccccc3)c(O)n2)ccc1C | 12 | Not toxic | > 128 |  | 7.9 | > 128
21 | Oc1nc(Nc2ccc3c(c2)CCC3)nc(O)c1CCOc1ccccc1 | 74 | Not toxic | 16 (≈ 44 µM) |  |  | 
22 | O=c1[nH]c(Nc2ccc3c(c2)CCC3)nc(O)c1CCCOc1ccc([N+](=O)[O-])cc1 |  |  |  | 2.6 |  | 
23 | C=CCc1c(Cl)nc(Nc2ccc3c(c2)CCC3)[nH]c1=O |  |  |  | 2.3 |  | 
24 | C=CCc1c(N)nc(Nc2ccc(C)c(CC)c2)nc1O | 32 | Not toxic | 8 (≈ 28.1 µM) |  | 7.7 | 32
25 | N#Cc1ccc(OCCCc2c(O)nc(Nc3ccc4c(c3)CCC4)[nH]c2=O)cc1 |  |  |  | 5.6 |  | 
26 | Nc1ccc(OCCCc2c(O)nc(Nc3ccc4c(c3)CCC4)nc2O)cc1 | 83 | Not toxic | > 64 |  |  | 
27 | Oc1nc(Nc2ccc3c(c2)CCC3)nc(Cl)c1CCCc1ccccc1 | 46 | Not toxic | 16 (≈ 42.1 µM) |  |  | > 128
28 | Oc1nc(Nc2ccc3c(c2)CCC3)nc(O)c1CCCCc1ccccc1 | 35 | Not toxic | > 128 |  |  | 
29 | COc1ccc(OCCCc2c(O)nc(Nc3ccc4c(c3)CCC4)[nH]c2=O)cc1 |  |  |  | 11.6 |  | 
30 | Oc1nc(Nc2ccc3c(c2)CCC3)nc(O)c1CCCN1CCCCC1 | 69 | Not toxic | 128 (≈ 347 µM) |  |  | 
31 | CCCc1cnc(Nc2ccc3c(c2)CCC3)nc1O | 7 | Not toxic | > 128 |  |  | > 128
32 | Nc1cc(O)nc(Nc2ccc3c(c2)CCC3)n1 | 5 | Not toxic | > 128 |  |  | > 128
33 | C=CCCCc1c(O)nc(Nc2ccc3c(c2)CCC3)nc1O | 89 | Not toxic | 16 (≈ 51.4 µM) |  |  | 
34 | O=C(O)c1ccc(OCCCc2c(O)nc(Nc3ccc4c(c3)CCC4)nc2O)cc1 | 90 | Not toxic | > 128 |  |  | 
35 | CCc1cc(Nc2nc(O)c(CCCc3ccc(C#N)cc3OC)c(O)n2)ccc1C | 81 | Not toxic | 16 (≈ 38.2 µM) |  |  | 
36 | C=CCc1c(O)nc(Nc2ccc(C)c(CC)c2)[nH]c1=O |  |  |  | 7.7 |  | 
37 | N#Cc1ccc(OCCCc2c(O)nc(Nc3ccc4c(c3)CCC4)nc2O)cc1 | 91 | Not toxic | 8 (≈ 19.9 µM) |  |  | 
